Laboratory results from ChEMBL document CHEMBL1671748, “Subinhibitory concentrations of protein synthesis-inhibiting antibiotics promote increased expression of the agr virulence regulator and production of phenol-soluble modulin cytolysins in community-associated methicillin-resistant Staphylococcus aureus” (2010).
Converted amounts (≈) assume the structure as drawn. The source made the active and inactive calls. The calls are words filed in the database; no cut-off is given here.

Experiments:
Staphylococcus aureus [1] = test: Decrease in delta toxin levels in Staphylococcus aureus USA300 at subinhibitory concentrations after 24 hrs by RP-HPLC/ESI- MS; type: functional, organism-based
Outline: (§1)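 Antibiotic at a subinhibitory concentration was added at inoculation (1:100 from precultures) into 1 ml tryptic soy broth and shaken 24 h at 200 rpm. Peptides in culture filtrates were quantified by RP-HPLC/ESI-MS in triplicate. Each concentration started at 1/10 of the published MIC and was adjusted to give minimal growth effect, judged by OD600.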

Staphylococcus aureus [2] = test: Decrease in PSMbeta1 levels in Staphylococcus aureus Sanger 252 at subinhibitory concentrations after 24 hrs by RP-HPLC/ESI- MS; type: functional, organism-based
Outline: (§2)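 Antibiotic was added at inoculation (1:100 from preculture) into tryptic soy broth, with an antibiotic-free control, and shaken at 200 rpm for 24 h. Sub-inhibitory levels started at 1/10 of published MICs and were adjusted to give minimal growth effect, with growth tracked by OD600. PSMs in culture filtrates were quantified in triplicate by RP-HPLC/ESI-MS and reported as mean ± SD.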

Staphylococcus aureus [3] = test: Decrease in PSMbeta1 levels in Staphylococcus aureus USA300 at subinhibitory concentration after 24 hrs by RP-HPLC/ESI-MS; type: functional, organism-based; outline: as §2
Staphylococcus aureus [4] = test: Increase in PSMalpha levels in Staphylococcus aureus USA300 at subinhibitory concentrations after 24 hrs by RP-HPLC/ESI- MS; type: functional, organism-based; outline: as §2
Staphylococcus aureus [5] = test: Decrease in delta toxin levels in Staphylococcus aureus Sanger 252 at subinhibitory concentrations after 24 hrs by RP-HPLC/ESI- MS; type: functional, organism-based; outline: as §1
Staphylococcus aureus [6] = test: Antimicrobial activity against community-associated methicillin-resistant Staphylococcus aureus Sanger 252; type: functional
Staphylococcus aureus [7] = test: Decrease in PSMalpha levels in Staphylococcus aureus USA300 at subinhibitory concentration after 24 hrs by RP-HPLC/ESI-MS; type: functional, organism-based; outline: as §1
Staphylococcus aureus [8] = test: Decrease in PSMalpha levels in Staphylococcus aureus Sanger 252 at subinhibitory concentrations after 24 hrs by RP-HPLC/ESI- MS; type: functional, organism-based; outline: as §2
Staphylococcus aureus [9] = test: Antimicrobial activity against community-associated methicillin-resistant Staphylococcus aureus USA300; type: functional
Staphylococcus aureus [10] = test: Increase in PSMalpha levels in Staphylococcus aureus Sanger 252 at subinhibitory concentrations after 24 hrs by RP-HPLC/ESI- MS; type: functional, organism-based; outline: as §1
[11] = biological target: T1, Accessory gene regulator protein A (Staphylococcus aureus) (UniProt P0A0I7); test: Activity of Quorum sensing agr in community-associated methicillin-resistant Staphylococcus aureus USA300 assessed as PSMalpha expression after 8 hrs by qRT-PCR
T1 sequence (whole entry): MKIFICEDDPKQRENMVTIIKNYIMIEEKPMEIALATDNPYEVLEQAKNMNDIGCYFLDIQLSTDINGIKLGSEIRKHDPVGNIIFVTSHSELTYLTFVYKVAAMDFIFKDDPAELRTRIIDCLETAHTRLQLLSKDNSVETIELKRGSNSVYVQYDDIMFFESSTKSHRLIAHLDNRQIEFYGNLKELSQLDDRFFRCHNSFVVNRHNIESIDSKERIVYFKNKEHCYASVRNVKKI
Outline: (§3)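 LAC (USA300) was grown 8 h in shaken 125-ml flasks with antibiotic at a subinhibitory concentration. psmα and psmβ transcripts were quantified by qRT-PCR, with gyrB transcript as control, in parallel with RNAIII as the agr read-out. Run in triplicate; means ± SD.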

[12] = biological target: T1, Accessory gene regulator protein A (Staphylococcus aureus); test: Activity of Quorum sensing agr in community-associated methicillin-resistant Staphylococcus aureus USA300 assessed as PSMbeta expression after 8 hrs by qRT-PCR; outline: as §3

SMILES	Activity (Staphylococcus aureus [1])	Activity (Staphylococcus aureus [2])	Activity (Staphylococcus aureus [3])	Activity (Staphylococcus aureus [4])	Activity (Staphylococcus aureus [5])	MIC (Staphylococcus aureus [6]) [µg/mL]	Activity (Staphylococcus aureus [7])	Activity (Staphylococcus aureus [8])	MIC (Staphylococcus aureus [9]) [µg/mL]	Activity (Staphylococcus aureus [10])	Activity [11]	Activity [12]
CC(=O)NC[C@H]1CN(c2ccc(N3CCOCC3)c(F)c2)C(=O)O1 [LINEZOLID]	inactive	Active	Active	Active	inactive	1 (≈ 2.96 µM)	–	–	–	–	–	–
C/C(=C\C(=O)OCCCCCCCCC(=O)O)C[C@@H]1OC[C@H](C[C@@H]2O[C@H]2[C@@H](C)[C@H](C)O)[C@@H](O)[C@H]1O [MUPIROCIN]	inactive	Active	Active	–	Active	0.25 (≈ 0.499 µM)	inactive	Active	0.12 (≈ 0.24 µM)	–	–	–
Cc1cc(NS(=O)(=O)c2ccc(N)cc2)no1 [SULFAMETHOXAZOLE]	–	–	–	–	–	4.75 (≈ 18.8 µM)	–	–	4.75 (≈ 18.8 µM)	–	–	–
Cc1onc(-c2ccccc2)c1C(=O)N[C@@H]1C(=O)N2[C@@H]1SC(C)(C)[C@@H]2C(=O)O [OXACILLIN]	Active	Active	Active	–	inactive	> 16	Active	–	> 16	inactive	inactive	inactive
CCC[C@@H]1C[C@@H](C(=O)N[C@@H]([C@H]2O[C@H](SC)[C@H](O)[C@@H](O)[C@H]2O)[C@H](C)Cl)N(C)C1 [CLINDAMYCIN]	inactive	Active	Active	Active	inactive	> 4	–	–	0.12 (≈ 0.282 µM)	–	Active	Active
O=C(O)c1cn(C2CC2)c2cc(N3CCNCC3)c(F)cc2c1=O [CIPROFLOXACIN]	inactive	Active	Active	–	inactive	> 16	–	–	2 (≈ 6.04 µM)	–	–	–
CO[C@H]1/C=C/O[C@@]2(C)Oc3c(C)c(O)c4c(O)c(c(/C=N/N5CCN(C)CC5)c(O)c4c3C2=O)NC(=O)/C(C)=C\C=C\[C@H](C)[C@H](O)[C@@H](C)[C@@H](O)[C@@H](C)[C@H](OC(C)=O)[C@@H]1C [RIFAMPIN]	inactive	Active	Active	–	inactive	0.004 (≈ 0.00486 µM)	–	–	0.004 (≈ 0.00486 µM)	–	–	–
CC[C@H]1OC(=O)[C@H](C)[C@@H](O[C@H]2C[C@@](C)(OC)[C@@H](O)[C@H](C)O2)[C@H](C)[C@@H](O[C@@H]2O[C@H](C)C[C@H](N(C)C)[C@H]2O)[C@](C)(O)C[C@@H](C)C(=O)[C@H](C)[C@@H](O)[C@]1(C)O [ERYTHROMYCIN]	inactive	Active	Active	Active	inactive	> 8	–	–	> 8	–	–	–
COc1cc(Cc2cnc(N)nc2N)cc(OC)c1OC [TRIMETHOPRIM]	–	–	–	–	–	0.25 (≈ 0.861 µM)	–	–	0.25 (≈ 0.861 µM)	–	–	–
CN[C@H](CC(C)C)C(=O)N[C@H]1C(=O)N[C@@H](CC(N)=O)C(=O)N[C@H]2C(=O)N[C@H]3C(=O)N[C@H](C(=O)N[C@H](C(=O)O)c4cc(O)cc(O)c4-c4cc3ccc4O)[C@H](O)c3ccc(c(Cl)c3)Oc3cc2cc(c3O[C@@H]2O[C@H](CO)[C@@H](O)[C@H](O)[C@H]2O[C@H]2C[C@](C)(N)[C@H](O)[C@H](C)O2)Oc2ccc(cc2Cl)[C@H]1O	inactive	Active	Active	–	inactive	–	–	–	–	–	–	–
CN(C)[C@@H]1C(O)=C(C(N)=O)C(=O)[C@@]2(O)C(O)=C3C(=O)c4c(O)cccc4[C@@](C)(O)[C@H]3C[C@@H]12 [TETRACYCLINE]	inactive	Active	Active	Active	inactive	1 (≈ 2.25 µM)	–	–	1 (≈ 2.25 µM)	–	Active	Active
